In ChEMBL document CHEMBL3351593, “Potent nonimmunosuppressive cyclophilin inhibitors with improved pharmaceutical properties and decreased transporter inhibition” (J Med Chem, 2014):
≈ marks a conversion by molar mass, not a printed value.

Tests used:
[1] = biological target: Peptidyl-prolyl cis-trans isomerase F, mitochondrial (Homo sapiens, UniProt P30405); assay: Binding affinity to human cyclophilin F by surface plasmon resonance method
Outline: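 Surface plasmon resonance with biotinylated cyclophilin protein, single-cycle kinetics. Running buffer 10 mM HEPES pH 7.4, 150 mM NaCl, 0.05% P20, 3% DMSO, with inhibitor present. Compound injected at several concentrations, 1 min contact each at 50 μL/min, then 10 min final dissociation. kon, koff and KD obtained from a 1:1 binding model fit.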

[2] = Kinetic solubility of the compound in pH 7.0 water; format: physicochemical; details: read-out: Kinetic_solubility
[3] = AUC in dog plasma at 1 mg/kg, po after 72 hrs; format: ADME, organism-based, Canis lupus familiaris; design: time < 72 hr, dose 1 mg/kg, route oral
Outline: (§1)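 Oral dosing as a solution in MEPC: rat 25 mg/kg, dog 1 mg/kg. Blood and plasma collected separately over 0−72 h and AUC computed for each matrix.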

[4] = biological target: T1, Solute carrier organic anion transporter family member 1B3 (Homo sapiens, UniProt Q9NPD5); assay: Inhibition of OATP1B3 (unknown origin) expressed in HEK293 cells using [3H]estradiol-17beta-glucuronide substrate; format: ADME, cell-based
T1 sequence (Q9NPD5 whole entry): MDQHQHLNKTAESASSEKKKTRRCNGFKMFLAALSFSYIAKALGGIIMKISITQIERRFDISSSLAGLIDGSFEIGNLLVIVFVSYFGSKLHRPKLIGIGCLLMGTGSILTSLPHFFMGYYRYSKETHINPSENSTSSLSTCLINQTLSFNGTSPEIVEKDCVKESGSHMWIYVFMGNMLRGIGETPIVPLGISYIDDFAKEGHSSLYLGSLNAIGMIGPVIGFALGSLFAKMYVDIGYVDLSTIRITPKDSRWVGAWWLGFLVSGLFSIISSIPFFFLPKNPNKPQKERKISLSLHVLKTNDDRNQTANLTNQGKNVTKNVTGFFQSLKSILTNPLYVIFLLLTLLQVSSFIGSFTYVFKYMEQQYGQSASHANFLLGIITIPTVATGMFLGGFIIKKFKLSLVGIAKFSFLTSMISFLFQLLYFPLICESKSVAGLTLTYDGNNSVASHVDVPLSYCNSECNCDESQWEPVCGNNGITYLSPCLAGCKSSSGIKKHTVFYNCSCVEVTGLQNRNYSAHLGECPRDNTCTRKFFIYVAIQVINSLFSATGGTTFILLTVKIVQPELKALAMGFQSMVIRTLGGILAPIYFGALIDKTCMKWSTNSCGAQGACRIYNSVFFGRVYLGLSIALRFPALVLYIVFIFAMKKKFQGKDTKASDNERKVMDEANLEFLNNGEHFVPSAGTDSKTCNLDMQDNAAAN
Outline: (§2)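 Recombinant OATP1B1 or OATP1B3 expressed in HEK293 cells, with [3H]estradiol-17β-glucuronide as substrate; IC50 determined.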

Hepatitis C virus [5] = assay: Antiviral activity against HCV subtype 1b in human Huh7.5 cells expressing subgenomic HCV replicons and coexpressing luciferase reporter gene; format: functional, cell-based, Hepacivirus hominis; details: genotype 1b, Huh-7
Outline: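 Stable Huh7.5 lines carrying genotype 1a or 1b subgenomic replicons with luciferase reporter, made by RNA electroporation and G418 selection. Assay run in phenol red-free DMEM without G418, sixteen half-log compound dilutions, in triplicate. Luciferase signal read after 72 h relative to DMSO controls, giving EC50.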

Bile salt export pump = Bile salt export pump (Homo sapiens, UniProt O95342); assay: Inhibition of BSEP (unknown origin) expressed in HEK293 cells using [3H]taurocholic acid substrate; format: ADME, cell-based
Chain of Bile salt export pump (O95342 whole entry): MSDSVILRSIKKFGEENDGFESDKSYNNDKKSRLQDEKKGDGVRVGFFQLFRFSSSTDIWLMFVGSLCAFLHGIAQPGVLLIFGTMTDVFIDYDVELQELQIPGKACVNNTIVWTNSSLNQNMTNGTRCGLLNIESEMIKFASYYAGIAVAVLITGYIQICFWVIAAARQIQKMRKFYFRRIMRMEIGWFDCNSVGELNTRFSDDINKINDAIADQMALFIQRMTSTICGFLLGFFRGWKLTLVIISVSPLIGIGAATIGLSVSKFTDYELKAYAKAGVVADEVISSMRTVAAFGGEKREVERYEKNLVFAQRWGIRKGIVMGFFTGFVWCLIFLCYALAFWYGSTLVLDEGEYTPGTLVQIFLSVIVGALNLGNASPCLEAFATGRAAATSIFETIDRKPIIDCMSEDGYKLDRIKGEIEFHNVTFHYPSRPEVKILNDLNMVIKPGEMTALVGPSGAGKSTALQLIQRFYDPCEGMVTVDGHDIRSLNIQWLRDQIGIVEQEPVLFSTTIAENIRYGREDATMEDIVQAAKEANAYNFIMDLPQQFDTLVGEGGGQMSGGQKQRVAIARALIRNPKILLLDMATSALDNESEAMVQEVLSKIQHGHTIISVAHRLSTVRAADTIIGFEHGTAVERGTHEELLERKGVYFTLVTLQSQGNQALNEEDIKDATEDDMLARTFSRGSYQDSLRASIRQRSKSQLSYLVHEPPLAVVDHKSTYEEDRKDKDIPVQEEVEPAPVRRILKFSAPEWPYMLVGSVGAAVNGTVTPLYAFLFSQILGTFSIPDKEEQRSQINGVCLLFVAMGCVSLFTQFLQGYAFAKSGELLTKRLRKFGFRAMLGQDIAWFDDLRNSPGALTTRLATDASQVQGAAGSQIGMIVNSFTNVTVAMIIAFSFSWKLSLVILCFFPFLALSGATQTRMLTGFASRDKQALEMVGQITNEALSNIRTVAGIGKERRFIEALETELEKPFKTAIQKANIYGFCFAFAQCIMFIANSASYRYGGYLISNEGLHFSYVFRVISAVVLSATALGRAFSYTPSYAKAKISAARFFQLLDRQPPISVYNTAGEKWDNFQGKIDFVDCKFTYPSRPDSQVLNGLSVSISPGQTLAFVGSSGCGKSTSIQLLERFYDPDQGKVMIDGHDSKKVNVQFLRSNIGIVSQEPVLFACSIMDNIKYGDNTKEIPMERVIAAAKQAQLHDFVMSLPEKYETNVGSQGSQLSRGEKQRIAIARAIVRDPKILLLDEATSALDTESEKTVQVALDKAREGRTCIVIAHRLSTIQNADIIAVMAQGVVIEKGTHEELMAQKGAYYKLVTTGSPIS
Outline: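 BSEP activity in HEK293 cells, measured with [3H]taurocholic acid uptake as substrate; IC50 reported.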

PBMC = assay: Cytotoxicity against PHA-stimulated human PBMC by 5-bromo-2'-deoxyuridine incorporation assay; format: cell-based
Outline: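 Fresh PBMCs from two human donors in X-VIVO 15 medium, stimulated with PHA. Seven concentrations taken from a half-log series. Incubated 60 h at 37 °C, 5% CO2, with BrdU added for the final 12 h. Incorporation read by anti-BrdU ELISA at 450 nm. Percent inhibition against PHA-stimulated untreated cells after background subtraction, four-parameter fit giving IC50.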

[6] = AUC in rat plasma at 25 mg/kg, po after 72 hrs; format: ADME, organism-based; design: time < 72 hr, dose 25 mg/kg, route oral; outline: as §1
Hepatitis C virus [7] = assay: Antiviral activity against HCV subtype 1b in human Huh7.5 cells expressing subgenomic HCV replicons and coexpressing luciferase reporter gene in presence of 40% human serum; format: functional, cell-based, Hepacivirus hominis; details: genotype 1b, Huh-7
Outline: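 Genotype 1b luciferase replicon in Huh7.5 cells with 40% human serum added to the assay medium, in phenol red-free DMEM without G418. Sixteen half-log dilutions in triplicate. Luciferase read after 72 h relative to DMSO-treated cells, giving EC50.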

[8] = biological target: T2, Solute carrier organic anion transporter family member 1B1 (Homo sapiens, UniProt Q9Y6L6); assay: Inhibition of OATP1B1 (unknown origin) expressed in HEK293 cells using [3H]estradiol-17beta-glucuronide substrate; format: ADME, cell-based; outline: as §2
T2 sequence (Q9Y6L6 whole entry): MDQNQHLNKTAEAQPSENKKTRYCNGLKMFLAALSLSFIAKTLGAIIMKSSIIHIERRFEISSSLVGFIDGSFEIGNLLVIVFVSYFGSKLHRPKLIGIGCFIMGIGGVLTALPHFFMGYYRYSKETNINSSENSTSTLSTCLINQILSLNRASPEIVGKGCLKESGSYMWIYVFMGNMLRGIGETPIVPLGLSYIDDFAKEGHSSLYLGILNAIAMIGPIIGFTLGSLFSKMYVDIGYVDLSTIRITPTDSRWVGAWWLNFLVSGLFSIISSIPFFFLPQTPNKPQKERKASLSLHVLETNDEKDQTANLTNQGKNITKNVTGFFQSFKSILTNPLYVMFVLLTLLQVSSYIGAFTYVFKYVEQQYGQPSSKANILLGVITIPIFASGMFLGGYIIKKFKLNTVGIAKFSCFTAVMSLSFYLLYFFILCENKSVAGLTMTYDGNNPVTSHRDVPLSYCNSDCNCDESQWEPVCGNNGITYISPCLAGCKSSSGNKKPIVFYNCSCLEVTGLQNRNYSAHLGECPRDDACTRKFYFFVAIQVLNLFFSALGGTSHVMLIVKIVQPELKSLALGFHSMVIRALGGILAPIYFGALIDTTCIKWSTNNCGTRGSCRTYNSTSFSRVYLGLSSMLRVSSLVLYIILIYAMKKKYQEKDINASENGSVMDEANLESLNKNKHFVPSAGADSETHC

Chain of Peptidyl-prolyl cis-trans isomerase F, mitochondrial (P30405 whole entry): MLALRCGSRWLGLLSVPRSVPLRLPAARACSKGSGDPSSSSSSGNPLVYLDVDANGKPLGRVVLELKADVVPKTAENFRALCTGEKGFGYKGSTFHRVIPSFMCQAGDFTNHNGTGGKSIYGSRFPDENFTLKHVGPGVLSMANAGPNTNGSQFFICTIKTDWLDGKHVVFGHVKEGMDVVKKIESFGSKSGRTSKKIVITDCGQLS

C/C=C/C[C@@H](C)[C@@H](O)[C@H]1C(=O)N[C@@H](CC)C(=O)N(C)[C@H](C)C(=O)N(C)[C@@H]([C@@H](C)CN2CCN(CCOC)CC2)C(=O)N[C@@H](C(C)C)C(=O)N(C)[C@@H](CC(C)C)C(=O)N[C@@H](C)C(=O)N[C@H](C)C(=O)N(C)[C@@H](CC(C)C)C(=O)N(C)[C@@H](CC(C)C)C(=O)N(C)[C@@H](C(C)C)C(=O)N1C
Kd [1]: 0.9 nM | solubility kinetic [2]: 1100 µg/mL (≈ 818 µM) | AUC at 72 h [3]: 0.9 µM·h | IC50 [4]: 880 nM | EC50 (Hepatitis C virus [5]): 40 nM | IC50 (Bile salt export pump): 1600 nM | IC50 (PBMC): 13200 nM | AUC at 72 h [6]: 5.8 µM·h | EC50 (Hepatitis C virus [7]): 42 nM | IC50 [8]: 1200 nM

C/C=C/C[C@@H](C)[C@@H](O)[C@H]1C(=O)N[C@@H](CC)C(=O)N(C)[C@H](C)C(=O)N(CC)[C@@H](C(C)C)C(=O)N[C@@H](C(C)C)C(=O)N(C)[C@@H](CC(C)C)C(=O)N[C@@H](C)C(=O)N[C@H](C)C(=O)N(C)[C@@H](CC(C)C)C(=O)N(C)[C@@H](CC(C)C)C(=O)N(C)[C@@H](C(C)C)C(=O)N1C [ALISPORIVIR]
Kd [1]: 1 nM | solubility kinetic [2]: < 5 µg/mL | AUC at 72 h [3]: 0.4 µM·h | IC50 [4]: 220 nM | EC50 (Hepatitis C virus [5]): 46 nM | IC50 (Bile salt export pump): 110 nM | IC50 (PBMC): 500 nM | AUC at 72 h [6]: 2.3 µM·h | EC50 (Hepatitis C virus [7]): 116 nM | IC50 [8]: 180 nM
